UCH37 inh: blocks the human deubiquitinase UCH37; 330,000 compounds, 0.33% hits; inhibition, % (no concentration beside the values); AID 588478; purified proteasome/UCH37, Ub-AMC cleavage fluorescence;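 active = mean inhibition over replicate wells above about 20%, limit read from the data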;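 note: 0% = compound-free wells with enzyme and 100% = wells lacking proteasome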
Target sequence (Q9Y5K5 whole entry, looked up): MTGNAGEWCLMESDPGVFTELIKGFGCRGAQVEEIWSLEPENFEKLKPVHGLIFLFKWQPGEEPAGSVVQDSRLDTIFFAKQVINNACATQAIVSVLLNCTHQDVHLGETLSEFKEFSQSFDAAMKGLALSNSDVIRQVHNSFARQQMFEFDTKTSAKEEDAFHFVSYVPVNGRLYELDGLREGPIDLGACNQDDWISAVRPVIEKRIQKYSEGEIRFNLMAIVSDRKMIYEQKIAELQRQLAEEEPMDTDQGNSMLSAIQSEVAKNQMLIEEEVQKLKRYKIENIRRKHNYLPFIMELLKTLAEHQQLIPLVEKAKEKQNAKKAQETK
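Material: Human UCH37 enzyme supplied as purified proteasome complex | Schedule: 30 min preincubation with enzyme, 25 min cleavage at room temperature | Detection: AMC fluorescence 355/460 nm | Measure: % inhibition of Ub-AMC cleavage fluorescence | Controls: Wells without proteasome as full block, compound-free enzyme plus substrate as uninhibited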
RTF Ca sens inh: cardiac RTF calcium desensitization; P19429+P45379; IANBD-labeled cardiac RTF, Ca2+ fluorescence; inhibition, % at 7.15 µM; 340,000 compounds, 0.12% hits; AID 493244;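 active = inhibition above the mean inhibition of all tested compounds plus 3 SD, cut at about 17% in these data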;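 note: assay run at fixed EC70 calcium of 1.6 mM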
Efflux pump mplx: inhibitors of Candida antifungal efflux pumps expressed in yeast; 330,000 compounds, 0.44% hits; inhibition, % at 10 µM; S. cerevisiae Candida pump triplex, Nile Red efflux;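 active = plate passing quality check with inhibition over a set limit, or well fluorescence over plate mean plus 4 SD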;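 note: Nile Red retained in pooled yeast measured as flow cytometry median fluorescence; 0% = buffer negative control and 100% = Enniatin B positive control; higher means more Nile Red kept so more efflux inhibition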
cardiac RTF act: increases calcium sensitivity of human cardiac regulated thin filaments | IANBD-labeled TnC RTF fluorescence at EC20 calcium; 0% EC20 calcium, 100% full calcium | 340,000 compounds, 0.24% hits | AID 493008 | activation, % at 7.2 µM;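 active = activation above the mean over all tested compounds plus 3 SD, cut at about 30% in these data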;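 note: rise in fluorescence read as greater calcium sensitivity of cardiac thin filaments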
SUMO Mot1 rescue: SUMOylation pathway inhibition by Mot1-301 growth rescue. S. cerevisiae Mot1-301 growth rescue, ATP luminescence, 38.5C; percent above DMSO median, 100 means doubled. growth rescue, % at 18.8 µM. 320,000 compounds, 1% hits. AID 2716;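 active = every valid replicate shows activation above 250% relative to neutral control wells; inactive = the rest, any valid replicate at or below 250%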;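 note: OY570 slx delta 5 strain wells were the positive control but not used for scaling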
ARNT TACC3 PPI: disrupts binding between human ARNT and TACC3; Q9Y6A5; AlphaScreen His-ARNT PAS-B/GST-TACC3 binding, luminescence; TACC3 fragment carries E629A point mutation; inhibition, % at 9.99 µM; 390,000 compounds, 0.66% hits;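 active = mean inhibition of replicates at least 50% and at least half of replicates each reaching 50%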;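 note: 0% = complete ARNT plus TACC3 wells and 100% = ARNT alone without TACC3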
* = called active by the depositor; i = inactive; . = no result shown; + = active, no number. Shown are actives, neighbours in structure and some others; about 2.1% of the full set was active somewhere.

SMILES | UCH37 inh | RTF Ca sens inh | Efflux pump mplx | cardiac RTF act | SUMO Mot1 rescue | ARNT TACC3 PPI
OCC1OC(n2cnc3c(NCCc4ccccc4)ncnc32)C(O)C1O (stereo not drawn) | 1 | 7 | 0 | 0 | 317* | -2
O=C(NCCCn1ccnc1)Nc1cccc(Cl)c1 | 5 | -26 | 0 | 1 | 0 | 61*
CCn1c(=O)c(C(=O)CN2c3ccccc3CC2C)c(N)n(Cc2ccccc2)c1=O (stereo not drawn) | 4 | -4 | 0 | -1 | 8 | 0
COC(=O)CCCC1=CC2=CC(=O)C(C)(OC(=O)c3cccs3)C(=O)C2=CN1Cc1ccccc1 (stereo not drawn) | 5 | -1 | 0 | 1 | 0 | -2
CCC(=O)NC(c1ccc(C)cc1)c1cc(Cl)c2cccnc2c1O (stereo not drawn) | 1 | -6 | 0 | 2 | -6 | -16
Cc1ccc(S(=O)(=O)Oc2ccccc2C=NNC(=O)c2nn(C)cc2[N+](=O)[O-])cc1 | 0 | . | . | . | . | .
CC(C)OC(=O)CN1C(=O)S/C(=C/c2ccc(N3CCCCC3)o2)C1=O | 4 | -55 | 0 | 93* | 24 | -2
CCOC(=O)C(=NC1CCS(=O)(=O)C1)NNc1ccccc1Cl (stereo not drawn) | 5 | 2 | 0 | -5 | 165 | -2
O=C(Cn1cnc2ccccc2c1=O)c1ccc(Br)cc1 | 7 | -4 | 0 | 17 | -26 | -2
O=C(c1ccc(-c2cccc(C(F)(F)F)c2)o1)N1CCCCCCC1 | 5 | 7 | 0 | -5 | 533* | .
COc1ccc(CN2CCOCC2)cc1 | 0 | 5 | 0 | 5 | -5 | -8
NC(=O)CNC(=O)c1cccc(Cl)c1 | 2 | 0 | 0 | -1 | 7 | +
CCC1(c2ccccc2)NC(=O)N(CC(=O)Nc2ccc(OC)nc2)C1=O (stereo not drawn) | . | -80 | 0 | 61* | -11 | 2
COc1ccc(C=NNC(=O)CNC(=O)c2ccc(S(=O)(=O)N3CCCC3)cc2)c(OC)c1 | 5 | . | . | . | . | .
O=C(CS(=O)(=O)c1ccccc1)N(CCCN1CCOCC1)c1nc2c(F)cccc2s1 | . | 11 | 0 | -2 | 349* | 2
CC1=C(N2CCCCC2)CCC1=O | 33* | -5 | 0 | -5 | 3 | .
CC1=CC(=C(C#N)c2nc3ccccc3s2)C=C(C)N1c1ccc(F)cc1 | 4 | -7 | 0 | 110* | -1 | -5
Cc1ccc(-c2c(C(=O)NN=Cc3sccc3C)nnn2-c2nonc2N)cc1 | 3 | . | . | . | . | .
CC(Cc1ccccc1)=NNC(=O)CNC(=O)c1ccc(F)cc1 | 1 | . | . | . | . | .
Cc1cccc(N(CC(=O)N2CCCCCC2)S(C)(=O)=O)c1C | 1 | -5 | 0 | 3 | 73 | -8
CC1(C)CC(=O)CC(=NNC(=O)CCc2ccc(S(=O)(=O)N3CCOCC3)cc2)C1 | 3 | . | . | . | . | .
c1ccc2c(Nc3nncs3)c3ccccc3nc2c1 | 4 | -1 | 0 | 2 | 314* | 1
COc1c(C=NNC(=O)c2ccncc2)c(CCN(C)C(C)=O)cc2c1OCO2 | 6 | . | . | . | . | .
CC(=NNC(=O)c1ccncc1)c1cccc(NC(=O)c2ccc(C(C)(C)C)cc2)c1 | 5 | . | . | . | . | .
Clc1nccnc1NN=Cc1ccc(Br)cc1 | 7 | . | . | . | . | .
SMILES | UCH37 inh | RTF Ca sens inh | Efflux pump mplx | cardiac RTF act | SUMO Mot1 rescue | ARNT TACC3 PPI
C=CCn1c(COc2ccc(Cl)cc2)nnc1SCC(=O)NN=Cc1ccccc1 | 0 | . | . | . | . | .
CC(=O)N1CCN(S(=O)(=O)c2cccc(C(=O)NNC(=O)c3ccc(Br)cc3)c2)CC1 | . | -117 | . | 44* | . | 1
Clc1nc(-c2ccccn2)nc2scc(-c3ccccc3)c12 | 3 | -8 | 0 | 5 | -2 | 60*
Cc1cc(Br)c2c(c1)C(O)(N1CCCCC1C)C(=O)N2 (stereo not drawn) | 5 | -3 | 0 | 30* | 1 | -8
COc1ccc(OCC(=O)NN=Cc2ccsc2)cc1 | -4 | . | . | . | . | .
COc1ccccc1-c1nnc(NC(=O)c2ccc(S(=O)(=O)N3CCOCC3)cc2)o1 | . | -8 | 0 | 1 | -6 | 46*
Cc1cc(C)c(C=NNC(N)=O)c(C)c1C=NNC(N)=O | 3 | . | . | . | . | .
COc1ccc(C2Nc3ccccc3NC3=C2C(=O)CC(C)(C)C3)cc1O (stereo not drawn) | 7 | -6 | 0 | 2 | 4 | 47*
Cc1ccc2cc(CN(C(=O)c3ccncc3)C(C)C)c(=O)[nH]c2c1 | 1 | 4 | 0 | -8 | 306* | 13
O=C(O)c1ccc(-n2nnnc2SCc2cccc(Br)c2)cc1 | 5 | 0 | 0 | 7 | -3 | -6
COc1ccc(-n2c(SCC(=O)N3CCOCC3)nc(O)cc2=O)cc1 | -1 | -3 | 0 | -3 | 0 | .
O=C1CCCN1CCC1CCN(C2CC(=O)N(Cc3ccc(N4CCCC4=O)cc3)C2=O)CC1 (stereo not drawn) | 3 | 2 | 0 | -7 | 63 | -2
Cc1ccc(-c2ccc(C=N/N=C3/NC(=O)C(CC(=O)O)S3)o2)c([N+](=O)[O-])c1 (stereo not drawn) | 25* | . | . | . | . | .
COCc1cc(C)nc(OCC(=O)NN=Cc2ccc(OC)c(OC)c2)c1C#N | 5 | . | . | . | . | .
COc1cc2c(cc1OC)C1(Nc3c-2c(-c2ccccc2)nn3-c2ccccc2)C(=O)Nc2ccccc21 (stereo not drawn) | -2 | -4 | 1.2* | -3 | -3 | 4
CCc1ccc(OCC(=O)Nc2ccncc2)cc1 | 1 | -8 | 0 | 2 | 17 | -3
O=C(O)c1cccc(NC(=S)N/N=C/c2ccccn2)c1 | . | 0 | 0 | -1 | -7 | 66*
O=C(Nc1cccc2cccnc12)c1ccccc1Cl | 1 | . | 0 | . | 332* | .
CN(CCOc1ccc(Br)cc1)CC(O)c1ccccc1 (stereo not drawn) | 5 | -2 | 5.3* | 3 | -1 | -7
COc1cccc(/C=C/C(=O)c2ccc(C)c([N+](=O)[O-])c2)c1 | -13 | 2 | 0 | 5 | 500* | -5
COc1ccccc1CN(C)CC(=O)Nc1ccc(Cl)cc1F | 3 | -11 | 0 | 10 | -5 | -13
COc1ccc(-n2c(O)c(/C=N/NS(=O)(=O)c3ccc(C)cc3)c3ccccc3c2=O)cc1OC | -7 | -75 | 1 | 59* | . | 2
CCOc1ccc(N=C2NC(=O)S/C2=C\c2ccc(Cl)cc2)cc1 | 3 | 9 | 0 | 5 | -9 | -8
O=C(N/N=C/c1ccccn1)C(=O)N1CCCCCC1 | . | 3 | 0 | -2 | 175 | 53*
COc1cc(C=NNC(=O)CCN2CCN(c3ccccc3)CC2)cc(OC)c1OC | 8 | . | . | . | . | .
S=C(NN=C(c1ccccc1)c1ccccn1)N(Cc1ccccn1)Cc1ccccn1 | . | -11 | . | -2 | . | 66*
Cc1ccc(CSc2nnc(SCC(=O)NN=Cc3c[nH]c4ccccc34)s2)cc1 | 3 | . | . | . | . | .
CCOC(=O)c1cnc(N=CN(C)C)s1 | 10 | . | . | . | . | .

Bioassay records (PubChem)
